Columns and labels:
Mus musculus [1] = test: Biodistribution of intravenously injected [131I]-labeled compound in muscle of BDF1 female mice bearing subcutaneous Lewis lung carcinoma after 0.25 hours; format: ADME, organism-based, Muscle tissue; settings: in vivo, iv
Summary of the method: (§1)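 Female BDF1 mice bearing subcutaneous Lewis lung carcinoma received a single intravenous dose of 0.5-1.8 μg of the 131I-labeled nucleoside (55-110 kBq). They were sacrificed at set times, and tissues were weighed wet and γ-counted. Activity is expressed as percent of injected dose per gram of wet tissue, given as mean ± standard deviation for six animals.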

Mus musculus [2] = test: Biodistribution of intravenously injected [131I]-labeled compound in skin of BDF1 female mice bearing subcutaneous Lewis lung carcinoma after 0.50 hours; format: ADME, organism-based, Zone of skin; settings: in vivo, iv, 0.5 h
Summary of the method: (§2)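 Female BDF1 mice with subcutaneous Lewis lung carcinoma given i.v. 0.5-1.8 μg of 131I-labeled nucleoside (55-110 kBq). Killed at set times. Tissues weighed wet and γ-counted. Radioactivity expressed as percent injected dose per gram wet tissue, mean ± SD of six animals.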

Mus musculus [3] = test: Biodistribution of intravenously injected [131I]-labeled compound in stomach of BDF1 female mice bearing subcutaneous Lewis lung carcinoma after 0.50 hours; format: ADME, organism-based; settings: in vivo, iv, 0.5 h; summary of the method: as §2
Mus musculus [4] = test: Biodistribution of intravenously injected [131I]-labeled compound in spleen of BDF1 female mice bearing subcutaneous Lewis lung carcinoma after 2 hours; format: ADME, organism-based; settings: in vivo, iv; summary of the method: as §2
Mus musculus [5] = species: Mus musculus; test: Urinary [131I]5-iodouracil observed in BDF1 female mice bearing lewis lung tumor after 6-7 hr of injected [131I]-compound; format: functional, tissue-based; settings: Urine
Mus musculus [6] = test: Biodistribution of intravenously injected [131I]-labeled compound in stomach of BDF1 female mice bearing subcutaneous Lewis lung carcinoma after 4 hours; format: ADME, organism-based; settings: in vivo, iv; summary of the method: as §2
Mus musculus [7] = test: Biodistribution of intravenously injected [131I]-labeled compound in spleen of BDF1 female mice bearing subcutaneous Lewis lung carcinoma after 4 hours; format: ADME, organism-based; settings: in vivo, iv; summary of the method: as §2
Mus musculus [8] = test: Biodistribution of intravenously injected [131I]-labeled compound in spleen of BDF1 female mice bearing subcutaneous Lewis lung carcinoma after 8 hours; format: ADME, organism-based; settings: in vivo, iv; summary of the method: as §2
Mus musculus [9] = test: Biodistribution of intravenously injected [131I]-labeled compound in bone of BDF1 female mice bearing subcutaneous Lewis lung carcinoma after 8 hours; format: ADME, organism-based, Bone element; settings: in vivo, iv; summary of the method: as §1
Mus musculus [10] = species: Mus musculus; test: Urinary iodide observed in BDF1 female mice bearing lewis lung tumor after 0-0.5 hr of injected [131I]-compound; format: functional, tissue-based; settings: Urine
Mus musculus [11] = test: Biodistribution of intravenously injected [131I]-labeled compound in kidney of BDF1 female mice bearing subcutaneous Lewis lung carcinoma after 0.25 hours; format: ADME, organism-based; settings: in vivo, iv; summary of the method: as §1
Mus musculus [12] = test: Biodistribution of intravenously injected [131I]-labeled compound in bone of BDF1 female mice bearing subcutaneous Lewis lung carcinoma after 4 hours; format: ADME, organism-based, Bone element; settings: in vivo, iv; summary of the method: as §1
Mus musculus [13] = test: Biodistribution of intravenously injected [131I]-labeled compound in gut of BDF1 female mice bearing subcutaneous Lewis lung carcinoma after 0.50 hours; format: ADME, organism-based; settings: in vivo, iv, 0.5 h; summary of the method: as §1
Mus musculus [14] = test: Biodistribution of intravenously injected [131I]-labeled compound in heart of BDF1 female mice bearing subcutaneous Lewis lung carcinoma after 0.50 hours; format: ADME, organism-based; settings: in vivo, iv, 0.5 h; summary of the method: as §1
Mus musculus [15] = test: Biodistribution of intravenously injected [131I]-labeled compound in bone of BDF1 female mice bearing subcutaneous Lewis lung carcinoma after 0.25 hours; format: ADME, organism-based, Bone element; settings: in vivo, iv; summary of the method: as §1
Mus musculus [16] = species: Mus musculus; test: Urinary [131I]- compound observed in BDF1 female mice bearing lewis lung tumor after 0-0.5 h of injected [131I]-compound; format: functional, tissue-based; settings: Urine
Mus musculus [17] = test: Biodistribution of intravenously injected [131I]-labeled compound in spleen of BDF1 female mice bearing subcutaneous Lewis lung carcinoma after 24 hours; format: ADME, organism-based; settings: in vivo, iv; summary of the method: as §2
Mus musculus [18] = test: Biodistribution of intravenously injected [131I]-labeled compound in stomach of BDF1 female mice bearing subcutaneous Lewis lung carcinoma after 2 hours; format: ADME, organism-based; settings: in vivo, iv; summary of the method: as §2
Mus musculus [19] = species: Mus musculus; test: Urinary iodide observed in BDF1 female mice bearing lewis lung tumor after 6-7 hr of injected [131I]-compound; format: functional, tissue-based; settings: Urine
Mus musculus [20] = test: Biodistribution of intravenously injected [131I]-labeled compound in bone of BDF1 female mice bearing subcutaneous Lewis lung carcinoma after 2 hours; format: ADME, organism-based, Bone element; settings: in vivo, iv; summary of the method: as §1
Mus musculus [21] = test: Biodistribution of intravenously injected [82Br]-labeled compound in lung of BDF1 female mice bearing subcutaneous Lewis lung carcinoma after 4 hours; format: ADME, organism-based; settings: in vivo, iv
Summary of the method: (§3)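 Female BDF1 mice with subcutaneous Lewis lung carcinoma given an iv injection of [82Br]-labelled nucleoside, 47-130 μg carrying 20-60 kBq 82Br. Tissues were excised, weighed wet and γ-counted. Values are percent injected dose per gram of wet tissue, mean ± standard deviation of six animals, with organ-to-tumour ratios derived.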

Mus musculus [22] = test: Biodistribution of intravenously injected [82Br]-labeled compound in stomach of BDF1 female mice bearing subcutaneous Lewis lung carcinoma after 8 hours; format: ADME, organism-based; settings: in vivo, iv
Mus musculus [23] = test: Biodistribution of intravenously injected [82Br]-labeled compound in bone of BDF1 female mice bearing subcutaneous Lewis lung carcinoma after 24 hours; format: ADME, organism-based, Bone element; settings: in vivo, iv
Summary of the method: (§4)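 82Br-labeled nucleoside given intravenously to female BDF1 mice bearing subcutaneous Lewis lung carcinoma, at 47-130 μg carrying 20-60 kBq. Mice sacrificed at each time point. Wet-weighed tissues γ-counted. Values are percent injected dose per gram wet tissue, mean ± SD, n = 6.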

Mus musculus [24] = test: Biodistribution of intravenously injected [82Br]-labeled compound in spleen of BDF1 female mice bearing subcutaneous Lewis lung carcinoma after 24 hours; format: ADME, organism-based; settings: in vivo, iv
Mus musculus [25] = test: Biodistribution of intravenously injected [82Br]-labeled compound in bone of BDF1 female mice bearing subcutaneous Lewis lung carcinoma after 2 hours; format: ADME, organism-based, Bone element; settings: in vivo, iv; summary of the method: as §4
Mus musculus [26] = test: Biodistribution of intravenously injected [82Br]-labeled compound in tumor of BDF1 female mice bearing subcutaneous Lewis lung carcinoma after 0.50 hours; format: ADME, organism-based; settings: in vivo, iv, 0.5 h
Mus musculus [27] = test: Biodistribution of intravenously injected [82Br]-labeled compound in heart of BDF1 female mice bearing subcutaneous Lewis lung carcinoma after 2 hours; format: ADME, organism-based; settings: in vivo, iv; summary of the method: as §3
Mus musculus [28] = test: Biodistribution of intravenously injected [82Br]-labeled compound in muscle of BDF1 female mice bearing subcutaneous Lewis lung carcinoma after 4 hours; format: ADME, organism-based, Muscle tissue; settings: in vivo, iv; summary of the method: as §3
Mus musculus [29] = test: Biodistribution of intravenously injected [82Br]-labeled compound in liver of BDF1 female mice bearing subcutaneous Lewis lung carcinoma after 8 hours; format: ADME, organism-based; settings: in vivo, iv; summary of the method: as §3
Mus musculus [30] = test: Biodistribution of intravenously injected [82Br]-labeled compound in tumor of BDF1 female mice bearing subcutaneous Lewis lung carcinoma after 24 hours; format: ADME, organism-based; settings: in vivo, iv
Mus musculus [31] = test: Biodistribution of intravenously injected [82Br]-labeled compound in skin of BDF1 female mice bearing subcutaneous Lewis lung carcinoma after 24 hours; format: ADME, organism-based, Zone of skin; settings: in vivo, iv; summary of the method: as §3
Mus musculus [32] = test: Biodistribution of intravenously injected [82Br]-labeled compound in spleen of BDF1 female mice bearing subcutaneous Lewis lung carcinoma after 2 hours; format: ADME, organism-based; settings: in vivo, iv
Mus musculus [33] = test: Biodistribution of intravenously injected [82Br]-labeled compound in skin of BDF1 female mice bearing subcutaneous Lewis lung carcinoma after 8 hours; format: ADME, organism-based, Zone of skin; settings: in vivo, iv; summary of the method: as §3
Mus musculus [34] = test: Biodistribution of intravenously injected [82Br]-labeled compound in muscle of BDF1 female mice bearing subcutaneous Lewis lung carcinoma after 1 hours; format: ADME, organism-based, Muscle tissue; settings: in vivo, iv; summary of the method: as §3
Mus musculus [35] = test: Biodistribution of intravenously injected [82Br]-labeled compound in spleen of BDF1 female mice bearing subcutaneous Lewis lung carcinoma after 0.25 hours; format: ADME, organism-based; settings: in vivo, iv; summary of the method: as §3
Mus musculus [36] = test: Biodistribution of intravenously injected [82Br]-labeled compound in stomach of BDF1 female mice bearing subcutaneous Lewis lung carcinoma after 24 hours; format: ADME, organism-based; settings: in vivo, iv
Mus musculus [37] = test: Biodistribution of intravenously injected [82Br]-labeled compound in muscle of BDF1 female mice bearing subcutaneous Lewis lung carcinoma after 0.25 hours; format: ADME, organism-based, Muscle tissue; settings: in vivo, iv; summary of the method: as §3
Mus musculus [38] = test: Biodistribution of intravenously injected [82Br]-labeled compound in heart of BDF1 female mice bearing subcutaneous Lewis lung carcinoma after 1 hours; format: ADME, organism-based; settings: in vivo, iv; summary of the method: as §3

O=c1[nH]c(=O)n([C@@H]2O[C@H](CO)[C@@H](O)[C@H]2F)cc1I
Injected dose/g (Mus musculus [1]): 2.5% | Injected dose/g (Mus musculus [2]): 3.8% | Injected dose/g (Mus musculus [3]): 4.6% | Injected dose/g (Mus musculus [4]): 1.8% | Radioactive constituents (Mus musculus [5]): 0% | Injected dose/g (Mus musculus [6]): 5.7% | Injected dose/g (Mus musculus [7]): 1.8% | Injected dose/g (Mus musculus [8]): 1% | Injected dose/g (Mus musculus [9]): 0.7% | Radioactive constituents (Mus musculus [10]): 4.7% | Injected dose/g (Mus musculus [11]): 21.1% | Injected dose/g (Mus musculus [12]): 1.3% | Injected dose/g (Mus musculus [13]): 2.8% | Injected dose/g (Mus musculus [14]): 6.4% | Injected dose/g (Mus musculus [15]): 2.4% | Radioactive constituents (Mus musculus [16]): 90.8% | Injected dose/g (Mus musculus [17]): 0.5% | Injected dose/g (Mus musculus [18]): 4% | Radioactive constituents (Mus musculus [19]): 39.8% | Injected dose/g (Mus musculus [20]): 1.2%

O=c1[nH]c(=O)n([C@H]2O[C@@H](CO)[C@H](O)[C@H]2F)cc1Br
Injected dose/g (Mus musculus [21]): 0.38% | Injected dose/g (Mus musculus [22]): 0.53% | Injected dose/g (Mus musculus [23]): 0.14% | Injected dose/g (Mus musculus [24]): 0.24% | Injected dose/g (Mus musculus [25]): 0.26% | Injected dose/g (Mus musculus [26]): 0.95% | Injected dose/g (Mus musculus [27]): 0.48% | Injected dose/g (Mus musculus [28]): 0.12% | Injected dose/g (Mus musculus [29]): 0.28% | Injected dose/g (Mus musculus [30]): 0.32% | Injected dose/g (Mus musculus [31]): 0.22% | Injected dose/g (Mus musculus [32]): 0.35% | Injected dose/g (Mus musculus [33]): 0.34% | Injected dose/g (Mus musculus [34]): 0.21% | Injected dose/g (Mus musculus [35]): 1.06% | Injected dose/g (Mus musculus [36]): 0.34% | Injected dose/g (Mus musculus [37]): 0.89% | Injected dose/g (Mus musculus [38]): 0.44%

Reference: ChEMBL document CHEMBL1124493, “Synthesis and tumor uptake of 5-82Br- and 5-131I-labeled 5-halo-1-(2-fluoro-2-deoxy-beta-D-ribofuranosyl)uracils” (J Med Chem, 1989)
